Experimental data: paper PMC3940414 (Journal of Medicinal Chemistry, 2014)
Entries after “also recorded” stand apart in the source; their conditions may differ. Where two headings read alike, the source gives them in different places.

Assays:
[1] = system: lipid amides in the brain; conditions: mice, i.p.; cited from earlier work
[2] = system: cannabinoid CB1 receptor; conditions: background statement, ref not given; cited from earlier work
[3] = system: vanilloid (TRP) receptors; conditions: background statement, ref not given; cited from earlier work
[4] = target: T1, rFAAH (Rattus norvegicus, UniProt P97612); type: biochemical
T1 sequence (P97612 30-579 limits assumed): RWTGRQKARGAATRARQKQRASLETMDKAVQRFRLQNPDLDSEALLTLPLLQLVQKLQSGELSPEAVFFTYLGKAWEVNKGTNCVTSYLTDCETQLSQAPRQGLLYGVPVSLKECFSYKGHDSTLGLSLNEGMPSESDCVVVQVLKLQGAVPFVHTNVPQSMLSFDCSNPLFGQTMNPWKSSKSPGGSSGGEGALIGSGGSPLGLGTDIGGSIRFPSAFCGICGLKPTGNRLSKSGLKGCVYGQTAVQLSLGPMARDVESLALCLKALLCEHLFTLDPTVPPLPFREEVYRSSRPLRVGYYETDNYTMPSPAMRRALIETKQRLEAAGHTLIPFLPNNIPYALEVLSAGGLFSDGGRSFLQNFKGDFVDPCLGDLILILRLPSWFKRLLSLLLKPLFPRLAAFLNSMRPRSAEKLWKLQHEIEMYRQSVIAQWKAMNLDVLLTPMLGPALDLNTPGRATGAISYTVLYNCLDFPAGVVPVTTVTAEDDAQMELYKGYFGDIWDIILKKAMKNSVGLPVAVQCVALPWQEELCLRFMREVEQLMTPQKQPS

[5] = system: human ether-a-go-go related gene product (hERG); conditions: background statement, ref not given; cited from earlier work
[6] = system: analgesia; conditions: cited from earlier work
[7] = target: T2, purified recombinant rat FAAH (Rattus norvegicus, UniProt P97612); experiment: Reversibility of FAAH inhibition by dialysis dilution; type: biochemical; conditions: 3 h preincubation 22 °C, then dialysis 4 °C, 18 h, 370-fold, pH 9
T2 sequence (P97612 30-579 limits assumed): T1 sequence (P97612 30-579 limits assumed)
Summary of the method: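 Purified recombinant rat FAAH (E. coli-expressed) in pH 9.0 Tris/EDTA/glycerol/Triton X-100/Hepes buffer, preincubated 3 h at 22 °C with test compound (final 80, 100 or 150 nM) or DMSO. Triplicate pre-dialysis activity assay, then dialysis (10 000 MW cutoff) against PBS, 4 °C, 18 h, stirred. Post-dialysis activity assayed in triplicate and expressed as % of DMSO control.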

[8] = target: T1, rFAAH; experiment: Lineweaver–Burk kinetic analysis; type: biochemical; conditions: after 3 h preincubation with the enzyme
[9] = system: common P450 metabolism enzymes; conditions: background statement, ref not given; cited from earlier work
[10] = system: cannabinoid CB2 receptor; conditions: background statement, ref not given; cited from earlier work
[11] = Recovery of thioesters from assay buffer and enzymatic assays; type: physicochemical; conditions: for recovery from the assay buffer: 6 h
[12] = system: endogenous brain levels of FAAH substrates (AEA, OEA, PEA); experiment: Brain lipid levels after i.p. inhibitor administration; type: in vivo; conditions: mice, 3 h post i.p. 30 mg/kg, relative to reversible inhibitor 2
[13] = system: neuropathic pain; conditions: cited from earlier work
[14] = enzyme–inhibitor preincubation 0–6 h

Row | Compound | time-dependent change of inhibition potency (in words) [4, 14] | recovery of enzyme activity after dialysis dilution [7] | mode of inhibition (Lineweaver–Burk) [8] | increase of brain anandamide levels over that of 2 [12] | also measured
1 | O=C(CCCCCCc1ccccc1)c1ncc(-c2ccccn2)o1 [compound 2] | does not display time-dependent inhibition | restored full enzyme activity; also recorded: nearly full recovery of enzyme activity | reversible, competitive | – | duration of elevation of brain lipid amides [1]: 2 to 3 h; binding to CB1 receptor [2]: does not bind; binding to vanilloid (TRP) receptors [3]: does not bind; inhibition of hERG [5]: does not significantly inhibit; analgesic effect [6]: induces analgesia; inhibition of common P450 metabolism enzymes [9]: does not significantly inhibit; binding to CB2 receptor [10]: does not bind
2 | COC(=O)c1ccc(-c2cnc(C(=O)CCCCCCc3ccccc3)o2)nc1 [compound 3] | – | – | reversible, competitive | – | –
3 | CSC(=O)c1ccc(-c2cnc(C(=O)CCCCCCc3ccccc3)o2)nc1 [compound 5] | – | – | reversible, competitive | – | time-dependent change of inhibition potency (in words) [4]: did not exhibit this time-dependent increase; recovery from the assay buffer [11]: recovered unchanged; recovery from enzymatic assays ([11]; enzymatic assays): recovered unchanged
4 | N#Cc1ccc(-c2cnc(C(=O)CCCCCCc3ccccc3)o2)nc1 [compound 7] | – | – | – | – | time-dependent change of inhibition potency (in words) [4]: did not display time-dependent increases in potency
5 | COC(=N)c1ccc(-c2cnc(C(=O)CCCCCCc3ccccc3)o2)nc1 [compound 8] | – | – | – | – | time-dependent change of inhibition potency (in words) [4]: did not display time-dependent increases in potency
6 | O=C(CCCCCCc1ccccc1)c1ncc(-c2ccc(CBr)cn2)o1 [compound 11] | most pronounced time-dependent increase in potency | failing to restore FAAH activity; also recorded: little or no recovery of enzyme activity | noncompetitive | approximately 2 fold | duration of elevation of brain lipid amides [1]: > 6 h; time of peak brain lipid amide levels [1]: 1.5 to 3 h; activity in a mouse model of neuropathic pain [13]: long acting in vivo activity
7 | O=C(CCCCCCc1ccccc1)c1ncc(-c2ccc(CCl)cn2)o1 [compound 12] | insensitive to preincubation | – | – | – | –
8 | N#CCc1ccc(-c2cnc(C(=O)CCCCCCc3ccccc3)o2)nc1 [compound 14] | did exhibit increases in potency | failing to restore FAAH activity; also recorded: little or no recovery of enzyme activity | noncompetitive | approximately 2 fold | duration of elevation of brain lipid amides [1]: > 6 h; time of peak brain lipid amide levels [1]: 1.5 to 3 h; activity in a mouse model of neuropathic pain [13]: long acting in vivo activity
9 | CSC(=O)Cc1ccc(-c2cnc(C(=O)CCCCCCc3ccccc3)o2)nc1 [compound 16] | – | – | reversible, competitive | – | time-dependent change of inhibition potency (in words) [4]: did not exhibit this time-dependent increase
10 | COC(=N)Cc1ccc(-c2cnc(C(=O)CCCCCCc3ccccc3)o2)nc1 [compound 17] | did exhibit increases in potency | do not appear to be even slowly reversible | noncompetitive | – | –
11 | CCOC(=O)/C=C/c1ccc(-c2cnc(C(=O)CCCCCCc3ccccc3)o2)nc1 [compound 18] | – | did not restore enzyme activity | mixed kinetics | – | –
12 | N#C/C=C/c1ccc(-c2cnc(C(=O)CCCCCCc3ccccc3)o2)nc1 [compound 19] | – | did not restore enzyme activity | mixed kinetics | – | –
13 | CCOS(=O)(=O)/C=C/c1ccc(-c2cnc(C(=O)CCCCCCc3ccccc3)o2)nc1 [compound 20] | – | – | noncompetitive | approximately 2 fold | –
14 | CS(=O)(=O)/C=C/c1ccc(-c2cnc(C(=O)CCCCCCc3ccccc3)o2)nc1 [compound 21] | – | – | noncompetitive | approximately 2 fold | –
15 | C[S+]([O-])/C=C/c1ccc(-c2cnc(C(=O)CCCCCCc3ccccc3)o2)nc1 (stereo not shown) [compound 22] | – | – | noncompetitive | approximately 2 fold | –
16 | CSC(=O)CCCCc1cnc(C(=O)CCCCCCc2ccccc2)o1 [compound 25] | – | – | reversible, competitive | – | recovery from the assay buffer [11]: recovered unchanged
